MsrA act: activates bovine MsrA enzyme. actives 0.3% (n = 360,000). purified bovine MsrA, absorbance read-out. activation, % at 10.6 µM. AID 602163; in the data active = activation above about 7.5%;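 note: 0% = vehicle and 100% = reference activator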
MC4R barr agon: activates human MC4R beta-arrestin recruitment; U2OS MC4R beta-arrestin complementation, luminescence; percent of melanotan II response, DMSO zero; actives 0.98% (n = 360,000); P32245; activation, % at 8.9 µM;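 active = activation above a per-plate cutoff, the mean activation of sample wells on that plate plus 3 SD, cut at about 8% in these data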
Target sequence (P32245 whole entry, looked up): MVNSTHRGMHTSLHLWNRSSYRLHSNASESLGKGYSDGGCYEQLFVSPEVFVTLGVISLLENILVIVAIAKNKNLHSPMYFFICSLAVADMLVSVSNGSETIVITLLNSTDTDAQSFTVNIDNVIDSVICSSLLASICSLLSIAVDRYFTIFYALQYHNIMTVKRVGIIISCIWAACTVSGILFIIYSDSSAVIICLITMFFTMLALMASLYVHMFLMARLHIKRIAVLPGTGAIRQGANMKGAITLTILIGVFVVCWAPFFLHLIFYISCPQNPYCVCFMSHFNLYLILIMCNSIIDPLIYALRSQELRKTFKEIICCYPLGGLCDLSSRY
MC4R antag cAMP: blocks human MC4R cAMP signaling; MC4R-expressing cells, MTII-stimulated cAMP, LANCE TR-FRET; inhibition, % at 6.5 µM; actives 0.48% (n = 360,000); P32245; AID 540295;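 active = inhibition above its plate's cutoff, the mean of tested wells on that plate plus 3 SD, cut at about 29% in these data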;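 note: 0% = Melanotan II alone and 100% = Melanotan II plus saturating MCL0020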
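Material – human MC4R-expressing U2OS cells · Repeats – no replicates · Detection – TR-FRET with Eu-cAMP and labeled anti-cAMP, 671 nm · Times – compound 30 min, challenge 1 h, detection 1 h · Compound – single nominal compound dose of 6.5 µM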
MsrA inhibitor: bovine MsrA inhibition; purified bovine MsrA, absorbance read-out; inhibition, % at 15.5 µM; actives 0.75% (n = 360,000); in the data active = inhibition above about 4.5%;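 note: 0% = vehicle wells with enzyme and 100% = reference inhibitor wells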
U2OS cAMP counter: nonselective cAMP signaling inhibitor, MC4R antagonist counter-screen. AID 602193. inhibition, % at 6.5 µM. parental U2OS, forskolin cAMP, LANCE TR-FRET. shares compounds with MC4R antag cAMP. actives 26% (n = 1,600);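 active = mean inhibition over triplicates above the low-control well mean plus 3 SD, set per campaign, cut at about 13% in these data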;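 note: signal is single emission at 671 nm which falls as cellular cAMP rises; 0% = forskolin-stimulated wells and 100% = buffer without forskolin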
MC4R cAMP antag: human MC4R cAMP antagonism confirmation. inhibition, % at 6.5 µM. MC4R-expressing cells, MTII-stimulated cAMP, TR-FRET. AID 602195. shares compounds with MC4R antag cAMP. actives 27% (n = 1,600); in the data active = inhibition above about 29%;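 note: 0% = agonist stimulated wells alone and 100% = agonist stimulated wells plus saturating reference antagonist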
Starred values were filed as active, the others as inactive; . = no result shown; + = active, no number. In the library only some 2.3% were active in any assay of this set; here they are far more common.

SMILES	MsrA act	MC4R barr agon	MC4R antag cAMP	MsrA inhibitor	U2OS cAMP counter	MC4R cAMP antag
CC1=C(CO)C(=O)OC([C@@H](C)C2CC[C@H]3C4C[C@H]5O[C@]56[C@@H](O)C=CC(=O)[C@]6(C)C4CC[C@]23C)C1 (stereo partly drawn)	-1	-1	39*	0	-3	48*
Cc1cc2nc(CSc3ccc(Cl)cc3)cc(=O)n2[nH]1	-4	1	29*	1	-3	-7
NS(=O)(=O)c1ccc(NC(=O)COC(=O)CSc2n[nH]c(-c3ccccc3)n2)cc1	-2	-1	39*	0	9	-3
Cc1ccccc1-c1n[nH]c(=S)o1	2	-2	42*	0	25*	47*
CCOC(=O)C1=C(C)C2C3C(=O)N(c4ccccc4C)C(=O)C3C1(C)C1C(=O)N(c3ccccc3C)C(=O)C21 (stereo not drawn)	-1	-1	31*	1	0	-13
CCOC(=O)C1(Cc2cccc(OC)c2)CCCN(Cc2nccn2CC)C1 (stereo not drawn)	-2	0	11	1	.	.
CNC(=O)c1ccc(Nc2nnc(C)c3ccccc23)cc1	-11	4	-1	4	.	.
Fc1cnc(N2CCOCC2)nc1N1CCOCC1	-4	-1	-5	-1	.	.
COc1ccc(S(=O)(=O)N(CCCN2CCCC2=O)Cc2cc3c(C)cc(C)cc3[nH]c2=O)cc1	-1	0	3	-1	.	.
COC(=O)c1ccc(C2c3[nH]c4ccccc4c3C[C@H]3C(=O)N(C4CCN(Cc5ccccc5)CC4)CC(=O)N23)cc1 (stereo partly drawn)	0	-1	37*	2	6	22
c1ccc(-c2ccc(C3CCCN3)cc2)cc1 (stereo not drawn)	-3	2	-1	1	.	.
Cc1ccnc(NC(=O)c2cnc(Cl)c(Cl)c2)c1	-2	-1	32*	1	18*	22
O=C(O)c1cc(-c2ccc(Br)s2)nc2ccccc12	-4	0	+	4	185*	+
Cn1c(=O)[nH]c(=O)c2c1nc(Br)n2CC(O)COc1ccc(Cl)cc1 (stereo not drawn)	0	2	31*	2	-4	-2
Cc1ccc2c(COC(=O)c3ccccc3Cl)cc(=O)oc2c1	-11	2	-7	-1	.	.
COCCNC(=O)CCc1c(C)nc2nc(-c3cc(OC)cc(OC)c3)nn2c1C	-3	0	29*	0	1	-17
CC1CCN(C(=O)c2ccc(CSc3nc4ccncc4n3Cc3ccc(F)cc3)cc2)CC1	0	0	-8	-1	.	.
Cc1ccc(NS(=O)(=O)c2cccc(C(=O)NN3CCOCC3)c2)cc1	.	.	.	4	.	.
Cc1cccc(C(=O)NCC(=O)OCC(=O)c2ccc(Br)s2)c1	-1	1	44*	0	33*	70*
CC(=O)Nc1cccc(-c2cc(NC(C)=O)c3ncc(-c4ccc(C(C)=O)cc4)n3c2)c1	-7	9.0*	33*	2	3	16
O=C(CCN1C(=O)/C(=C\c2ccccc2F)SC1=S)Nc1ccc(C(=O)O)c(O)c1	-4	-3	11	3	.	.
COc1ccc(C(=O)N/C(=C\c2ccc3c(c2)OCO3)C(=O)NCCc2nc3ccccc3[nH]2)cc1	-3	0	29*	1	3	-2
O=C(NCCCN1CCOCC1)c1ccc(/C=C2\Oc3ccccc3N(Cc3ccccc3F)C2=O)cc1	0	8.9*	4	1	.	.
CSCCC(Nc1ncnc2ccc(Br)cc12)C(=O)O (stereo not drawn)	-2	0	31*	0	8	12
CSc1nnc(-c2ccc(NC(=O)CCc3ccccc3)cc2)n1C	-4	-1	3	0	.	.
SMILES	MsrA act	MC4R barr agon	MC4R antag cAMP	MsrA inhibitor	U2OS cAMP counter	MC4R cAMP antag
Cc1onc(-c2ccccc2Cl)c1C(=O)NNC(=O)c1nn(C)cc1Cl	-1	0	36*	1	-3	-13
O=C1NC[C@@H](Cc2ccc(O)cc2)N(CCCCC2CCCCC2)C1=O	-8	.	.	0	.	.
CC(C)CCn1nc(C(=O)Nc2nc3c(s2)CCCC3)c2ccccc2c1=O	-2	4	33*	1	-1	14
CC(CCc1ccccc1)NC(=O)CN1CCOc2ccccc21 (stereo not drawn)	-1	0	3	1	.	.
COC(=O)c1ccc2c(=O)[nH]c(CCl)nc2c1	-1	-1	30*	0	5	7
Cc1ccc(-c2nnc(SCC(=O)Nc3sc(C)c(C)c3C#N)n2C)cc1	-6	3	-2	0	.	.
O=C(O)CCn1c(-c2ccccn2)nc2ccccc21	-2	1	29*	0	-1	1
O=C(Nc1ccccn1)c1ccc(Br)s1	-1	2	31*	0	3	2
O=C(CCc1nc(-c2ccccc2)c(-c2ccccc2)o1)OCc1ccc(Br)cc1	-12	3	3	1	.	.
N#Cc1c(N2CCSCC2)nsc1-c1ccccc1Cl	-5	-2	29*	2	24*	47*
O=C(/C=C/c1ccco1)OCC1CCCN2CCCCC12 (stereo not drawn)	-2	-3	31*	2	-2	-6
CCOc1ccc2nc(SCC(=O)c3ccc(Cl)s3)sc2c1	-11	-1	-5	0	.	.
CN1CCN(CCc2cn3ncc(C#N)c3nc2-c2ccc(F)cc2)CC1	-15	3	8	0	.	.
COc1ccc(-c2noc(CN(C)CCC3CCCCO3)n2)cc1 (stereo not drawn)	1	-1	32*	-1	-4	-10
COc1cc(C(=S)N2CCOCC2)ccc1OC(=O)c1ccc([N+](=O)[O-])cc1[N+](=O)[O-]	0	-1	37*	1	6	28
Cc1ccoc1C(=O)N1CCCC(CCC(=O)N2CCN(c3ccccn3)CC2)C1 (stereo not drawn)	-2	0	31*	-1	3	7
COc1cccc(/C=N/NC(N)=S)c1OCc1ccccc1Cl	-13	3	-7	0	.	.
O=C(CCN1C(=O)/C(=C/c2ccc(F)cc2)SC1=S)Nc1cccnc1	-2	0	5	-1	.	.
CCn1cnc2cc(NCc3ccc(OC)cc3)ccc21	4	0	-4	1	.	.
COc1ccc(/C=C2\NC(=O)C(C=NCc3ccccc3)=C2O)cc1	-3	2	-5	3	.	.
COC(=O)COc1ccc(S(=O)(=O)N2CCN(c3ccc(OC)cc3)CC2)cc1	-2	-1	30*	0	18*	46*
CSCCC(NC(=O)c1ccc(Cl)cc1)C(=O)OCC(=O)Nc1cc(Cl)ccc1C#N (stereo not drawn)	-4	3	32*	-1	13*	29*
Cc1ccc(C(=O)NCC(=O)OC2CCCCC2=O)cc1C (stereo not drawn)	0	-2	8	0	.	.
O=C(COC(=O)c1ccc2c(=O)n3c(nc2c1)CCC3)Nc1ccc(OC(F)F)cc1	-1	-3	30*	1	5	17
O=C(Cc1ccc(S(=O)(=O)N2CCOCC2)s1)Nc1ccccc1N1CCOCC1	-6	0	7	-1	.	.
Cn1c(=O)[nH]c(=O)c2c1nc(CN1CCN(c3ccc(F)cc3)CC1)n2CCCc1ccccc1	-3	0	2	0	.	.

Compound activity deposited in PubChem BioAssay by The Scripps Research Institute Molecular Screening Center.
